Results taken from article PMC6682138 (ACS Omega, 2019).

Tested on: A549 cells
Experiment: MTT cytotoxicity assay, A549
Format: cell-based, human
Conditions: read-out: IC50 A549, 24 h incubation
Outline: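 MTT assay. Cells seeded at 2 × 10^4 per well. A549 and HeLa S3 were maintained in DMEM with 10% FBS, 2 mM L-glutamine and antibiotics at 37 °C, 5% CO2. Test compound in DMSO (0.5%) applied at 100–3.125 μM for 24 h. After a PBS wash, cells received fresh DMEM with MTT (5 mg/mL) for 3–4 h in the dark. DMSO was added and absorbance read at 570 nm. Inhibition % = (A−B)/A × 100 versus untreated control, and IC50 taken from viability–concentration curves.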

N.N.[Cl][Pt][Cl] [cisplatin, reference compound]
IC50: 18 ± 3.1 µM
